Like-named read-outs stand apart in the source and are kept apart here.
What was measured:
P450 2B10 = assay: Western blot of liver microsomes, P450 2B10 protein expression; settings: C57BL/6 mice, 100 mg/kg p.o. 3 days
P450s 2B9/10 = assay: Liver microsomal P450 2B activity; assay type: in vivo, mice
P450 = assay: Liver microsomal P450 content after oral dosing of mice; assay type: in vivo; settings: C57BL/6 mice, 100 mg/kg p.o. 3 days, vs corn oil
P450 3A11 [1] = assay: Liver microsomal P450 3A activity; assay type: in vivo, mice
P450 3A11 [2] = assay: Western blot of liver microsomes, P450 3A11 protein expression; settings: C57BL/6 mice, 100 mg/kg p.o. 3 days
P450s 1A1/2 = assay: Liver microsomal P450 1A activity; assay type: in vivo, mice; settings: C57BL/6 mice, 100 mg/kg p.o. 3 days, vs corn oil
P450 1A1/1A2 [3] = settings: mouse, in vivo, po, 100 mg/kg
NQO = assay: Liver cytosolic NQO activity; assay type: in vivo, mice; settings: C57BL/6 mice, 100 mg/kg p.o. 3 days, vs corn oil
GSTμ = assay: Western blot of liver cytosol, GSTμ protein expression; assay type: in vivo, mice; settings: C57BL/6 mice, 100 mg/kg p.o. 3 days
PXR [4] = molecular target: T1, PXR (Mus musculus, UniProt O54915); assay: PXR-DR3 reporter assay; assay type: cell-based; settings: CV-1 cells, full length PXR
T1 sequence (O54915 1-431): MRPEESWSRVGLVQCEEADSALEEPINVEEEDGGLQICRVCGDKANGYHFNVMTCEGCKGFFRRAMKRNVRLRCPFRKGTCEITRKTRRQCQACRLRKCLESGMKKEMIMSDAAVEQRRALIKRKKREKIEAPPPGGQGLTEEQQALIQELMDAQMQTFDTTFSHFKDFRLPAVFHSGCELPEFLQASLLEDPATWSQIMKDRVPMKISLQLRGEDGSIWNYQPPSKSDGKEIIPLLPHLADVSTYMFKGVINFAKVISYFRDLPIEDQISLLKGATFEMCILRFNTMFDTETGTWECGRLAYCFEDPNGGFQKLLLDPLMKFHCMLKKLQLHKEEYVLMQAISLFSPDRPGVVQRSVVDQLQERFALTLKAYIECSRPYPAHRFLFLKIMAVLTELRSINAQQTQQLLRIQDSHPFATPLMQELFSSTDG
T1 sequence (P19793 1-462 partner): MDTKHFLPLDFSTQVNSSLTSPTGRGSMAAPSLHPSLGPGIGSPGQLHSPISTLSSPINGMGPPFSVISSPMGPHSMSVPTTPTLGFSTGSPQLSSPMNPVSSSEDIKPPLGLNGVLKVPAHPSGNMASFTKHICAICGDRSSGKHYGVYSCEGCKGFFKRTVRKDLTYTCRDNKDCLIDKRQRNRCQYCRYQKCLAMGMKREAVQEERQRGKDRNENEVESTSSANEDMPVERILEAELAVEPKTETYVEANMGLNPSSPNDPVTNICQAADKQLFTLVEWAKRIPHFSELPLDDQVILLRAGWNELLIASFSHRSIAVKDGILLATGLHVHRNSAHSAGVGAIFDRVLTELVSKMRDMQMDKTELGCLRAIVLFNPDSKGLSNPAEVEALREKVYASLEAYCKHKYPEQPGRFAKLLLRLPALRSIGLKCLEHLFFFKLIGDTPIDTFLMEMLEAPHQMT

PXR LBD and SRC-1 RID = PXR LBD and SRC-1 RID (Mus musculus, UniProt O54915); assay: Mammalian two-hybrid assay, Gal-SRC-1 RID + VP-L-PXR in CV-1 cells; assay type: cell-based; settings: isopimpinellin 50 μM; PCN 10 μM; Figure 7A
PXR LBD and SRC-1 RID, sequence (Q15788 570-780 partner limits assumed, one chain of several): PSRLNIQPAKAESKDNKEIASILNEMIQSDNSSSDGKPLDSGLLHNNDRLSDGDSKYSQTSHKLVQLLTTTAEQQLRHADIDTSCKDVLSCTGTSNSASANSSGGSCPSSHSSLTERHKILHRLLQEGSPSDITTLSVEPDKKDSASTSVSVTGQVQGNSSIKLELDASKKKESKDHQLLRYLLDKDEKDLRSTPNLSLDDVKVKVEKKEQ
Summary of the method: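 Mammalian two-hybrid in CV-1 cells co-transfected with Gal-SRC-1 RID and/or VP-L-PXR, plus MH100-tk-luc reporter and CMX-β-gal. Cells were exposed to compound or solvent control in medium for 18–24 h. Interaction was taken as luciferase activity normalised to β-gal activity; mean ± SD.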

PXR [5] = molecular target: T2, PXR (Mus musculus, UniProt O54915); assay: GAL-PXR reporter assay; assay type: cell-based; settings: CV-1 cells, 18–24 h
T2 sequence (O54915 143-430 limits assumed): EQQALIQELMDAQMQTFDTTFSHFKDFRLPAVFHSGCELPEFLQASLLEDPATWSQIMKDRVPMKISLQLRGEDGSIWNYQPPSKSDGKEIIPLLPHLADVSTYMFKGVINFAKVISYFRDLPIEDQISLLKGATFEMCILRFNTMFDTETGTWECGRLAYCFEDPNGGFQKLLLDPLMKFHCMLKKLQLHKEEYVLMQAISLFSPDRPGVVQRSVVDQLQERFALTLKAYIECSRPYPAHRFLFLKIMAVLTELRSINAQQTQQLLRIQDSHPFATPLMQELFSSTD

Cyp2b10 mRNA = assay: Northern blot of liver RNA, Cyp2b10 mRNA in CAR; settings: isopimpinellin 150 mg/kg p.o. 24 h, TC 3 mg/kg i.p. 6 h
GSTp mRNA = assay: Northern blot of liver RNA, GSTp mRNA in CAR; assay type: in vivo, mice; settings: isopimpinellin 150 mg/kg p.o. 24 h; TC 3 mg/kg i.p. 6 h
[6] = molecular target: mCAR-LBD fused to the Gal4 DNA binding domain (Mus musculus, UniProt O35627); assay: CAR transfection assay, Gal4-mCAR LBD fusion reporter in HepG2 cells; assay type: cell-based, murine; settings: HepG2, 4 μM androstanol; 250 nM TC or 0.1–100 μM isopimpinellin, 24 h
mCAR-LBD fused to the Gal4 DNA binding domain, sequence (O35627 119-358 limits assumed): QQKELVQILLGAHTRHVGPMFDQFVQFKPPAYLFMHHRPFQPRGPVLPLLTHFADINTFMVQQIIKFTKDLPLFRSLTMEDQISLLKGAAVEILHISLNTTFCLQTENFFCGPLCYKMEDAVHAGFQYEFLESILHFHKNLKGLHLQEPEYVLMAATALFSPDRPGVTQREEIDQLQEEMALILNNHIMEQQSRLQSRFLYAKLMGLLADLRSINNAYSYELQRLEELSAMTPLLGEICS

Cyp3a11 mRNA = assay: Northern blot of liver RNA, Cyp3a11 mRNA in CAR; settings: isopimpinellin 150 mg/kg p.o. 24 h, TC 3 mg/kg i.p. 6 h
GSTa1 mRNA = assay: Northern blot of liver RNA, GSTa1 mRNA in CAR; assay type: in vivo, mice; settings: isopimpinellin 150 mg/kg p.o. 24 h; TC 3 mg/kg i.p. 6 h
full-length mCAR = full-length mCAR (Mus musculus, UniProt O35627); assay: CAR transfection assay, full-length mCAR reporter in HepG2 cells; assay type: cell-based, murine; settings: 4 μM androstanol
full-length mCAR, sequence (O35627 whole entry): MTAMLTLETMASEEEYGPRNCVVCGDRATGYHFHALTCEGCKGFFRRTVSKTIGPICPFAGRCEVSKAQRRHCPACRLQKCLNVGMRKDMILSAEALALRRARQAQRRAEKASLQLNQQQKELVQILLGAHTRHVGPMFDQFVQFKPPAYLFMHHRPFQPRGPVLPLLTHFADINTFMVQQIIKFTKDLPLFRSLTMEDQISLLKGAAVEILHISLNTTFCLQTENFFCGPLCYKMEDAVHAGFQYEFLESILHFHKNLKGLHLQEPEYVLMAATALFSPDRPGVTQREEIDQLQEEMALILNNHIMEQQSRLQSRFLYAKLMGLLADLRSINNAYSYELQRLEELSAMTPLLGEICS
Summary of the method: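 HepG2 cells in DMEM with 10% FBS were plated at 10^5 per well in charcoal-stripped serum. They were co-transfected with pCMX-mCAR or empty pCMX, a […] (LXRE)3 firefly luciferase reporter and a pRL-tk renilla control. At 70–80% confluence, cells got 4 μM androstanol, 0.1% DMSO or 4 μM […] plus 250 nM reference agonist or 0.1–100 μM test compound. After 24 h, firefly/renilla ratio was read; mean ± SD, ≥3 experiments.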

P450 1A1/1A2 [7] = assay: Western blot of liver microsomes, P450 1A1/1A2 protein expression; settings: C57BL/6 mice, 100 mg/kg p.o. 3 days
GST (DCNB, GST μ) = assay: Liver cytosolic GST activity, DCNB as substrate, after oral dosing of mice; assay type: in vivo; settings: C57BL/6 mice, 100 mg/kg p.o. 3 days, vs corn oil
[8] = C57BL/6 mice, 100 mg/kg p.o. 3 days, vs corn oil

## CCC1(c2ccccc2)C(=O)NC(=O)NC1=O [PB, Phenobarbital, reference compound]
P450 2B10
  P450 2B10 protein expression (western blot densitometry): increased
P450s 2B9/10; [8]
  Increase in P450 2B activity (pentoxyresorufin), liver microsomes: significant increase
P450
  P450 content, liver microsomes: increased
P450 3A11 [1]; mouse, in vivo, po, 100 mg/kg
  Increase in P450 3A activity (testosterone), liver microsomes: 3–4 fold
P450 3A11 [2]
  P450 3A11 protein expression (western blot densitometry): increased
P450s 1A1/2
  P450 1 activity (ethoxyresorufin), liver microsomes: significant increase
P450 1A1/1A2 [3]
  P450 1A1/1A2 protein expression (western blot densitometry): increased
NQO
  Increase in NQO activity, liver cytosol: not significantly different from the control group
GSTμ
  Liver cytosolic GSTμ protein expression (western blot densitometry): greater effect

## CC(=O)[C@H]1[C@H](C#N)C[C@H]2[C@@H]3CC=C4C[C@@H](O)CC[C@]4(C)[C@H]3CC[C@@]21C [PCN, reference compound]
PXR [4]
  Max (concentration to reach maximal effect), PXR-DR3: 100 nM
PXR [4]; 18–24 h
  ED50, PXR-DR3 activation: 0.02 µM
PXR LBD and SRC-1 RID
  Induced interaction of PXR LBD and SRC-1 RID compared to the control: similar
PXR [5]
  Max (concentration to reach maximal effect), GAL-PXR: 3,000 nM
PXR [5]; luciferase normalized by β-gal
  ED50, GAL-PXR activation: 0.063 µM

## Clc1cnc(Oc2ccc(Oc3ncc(Cl)cc3Cl)cc2)c(Cl)c1 [TC, 1,4-bis[2-(3,5-dichloropyridyloxy)]benzene, reference compound]
Cyp2b10 mRNA
  Induction of hepatic Cyp2b10 mRNA, CAR(−/−) mice: absent
Cyp2b10 mRNA; male and female
  Induction of hepatic Cyp2b10 mRNA, CAR(+/+) mice: ~ 4 fold
GSTp mRNA
  Increase in hepatic GSTp mRNA, CAR(−/−) mice: no increase
  Increase in hepatic GSTp mRNA, female CAR(+/+) mice: ~ 4 fold
[6]
  Effect on the inhibitory effect of androstanol on Gal4 reporter expression (mCAR-LBD): counteracted
Cyp3a11 mRNA
  Induction of hepatic Cyp3a11 mRNA, CAR(−/−) mice: absent
Cyp3a11 mRNA; male and female
  Induction of hepatic Cyp3a11 mRNA, CAR(+/+) mice: ~ 4 fold
GSTa1 mRNA
  Increase in hepatic GSTa1 mRNA, female CAR(−/−) mice: did not increase
  Increase in hepatic GSTa1 mRNA, male CAR(−/−) mice: did not increase
  Increase in hepatic GSTa1 mRNA, male and female CAR(+/+) mice: 8–10 fold

## C[C@@]12CCC[C@H]1[C@@H]1CC[C@H]3C[C@@H](O)CC[C@]3(C)[C@H]1CC2 [androstanol]
full-length mCAR
  Constitutive CAR transactivation: blocked

## O=c1ccc2ccc3occc3c2o1 [angelicin]
P450 1A1/1A2 [7]
  P450 1A1/1A2 protein expression (western blot densitometry): increased
GST (DCNB, GST μ)
  GST activity using DCNB as a substrate, liver cytosol: highest increase
P450 3A11 [1]; [8]
  Increase in P450 3A activity (testosterone), liver microsomes: not statistically significant

## CC(C)=CCC/C(C)=C/COc1ccc2ccc(=O)oc2c1 [auraptene]
P450 1A1/1A2 [7]
  P450 1A1/1A2 protein expression (western blot densitometry): did not have any apparent effect
P450 2B10
  P450 2B10 protein expression (western blot densitometry): did not have any apparent effect
P450 3A11 [2]
  P450 3A11 protein expression (western blot densitometry): did not have any apparent effect

## CC(C)=CCC/C(C)=C/COc1c2ccoc2cc2oc(=O)ccc12 [bergamottin]
P450 1A1/1A2 [7]
  P450 1A1/1A2 protein expression (western blot densitometry): increased
P450 2B10
  P450 2B10 protein expression (western blot densitometry): increased
P450s 2B9/10; mouse, in vivo, po, 100 mg/kg
  Increase in P450 2B activity (pentoxyresorufin), liver microsomes: ~ 5 fold
P450 3A11 [1]; [8]
  Increase in P450 3A activity (testosterone), liver microsomes: 3–4 fold
P450 3A11 [2]
  P450 3A11 protein expression (western blot densitometry): increased
NQO
  Increase in NQO activity, liver cytosol: 2–3 fold

## O=c1ccc2ccccc2o1 [coumarin, 1,2-benzopyrone]
P450 1A1/1A2 [7]
  P450 1A1/1A2 protein expression (western blot densitometry): did not have any apparent effect
P450 2B10
  P450 2B10 protein expression (western blot densitometry): did not have any apparent effect
GST (DCNB, GST μ)
  GST activity using DCNB as a substrate, liver cytosol: highest increase
P450 3A11 [2]
  P450 3A11 protein expression (western blot densitometry): did not have any apparent effect
NQO
  Increase in NQO activity, liver cytosol: 2–3 fold

## COc1cc(OC)c2ccc(=O)oc2c1 [limettin, 5,7-dimethoxycoumarin]
P450 1A1/1A2 [7]
  P450 1A1/1A2 protein expression (western blot densitometry): did not have any apparent effect
P450 2B10
  P450 2B10 protein expression (western blot densitometry): did not have any apparent effect
P450 3A11 [2]
  P450 3A11 protein expression (western blot densitometry): did not have any apparent effect
